Here are results for 22 compounds from ChEMBL document CHEMBL1138345, “Scouting human A3 adenosine receptor antagonist binding mode using a molecular simplification approach: from triazoloquinoxaline to a pyrimidine skeleton as a key study” (J Med Chem, 2007).

In assay [1] the target is T1, Adenosine receptor A2b (Homo sapiens) (UniProt P29275).
T1 sequence (whole entry): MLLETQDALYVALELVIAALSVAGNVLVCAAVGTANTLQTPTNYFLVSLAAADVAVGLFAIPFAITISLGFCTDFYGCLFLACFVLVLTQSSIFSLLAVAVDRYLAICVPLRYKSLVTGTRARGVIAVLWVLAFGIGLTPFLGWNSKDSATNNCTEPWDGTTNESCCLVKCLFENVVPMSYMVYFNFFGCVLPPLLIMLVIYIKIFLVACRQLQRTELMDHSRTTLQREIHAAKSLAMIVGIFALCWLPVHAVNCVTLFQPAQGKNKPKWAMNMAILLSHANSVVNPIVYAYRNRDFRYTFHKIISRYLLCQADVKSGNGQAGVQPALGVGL
Nature of the assay: Antagonist activity at human adenosine A2B receptor expressed in CHO cells assessed as inhibition of NECA-stimulated cAMP levels at 1 uM. The format is functional, cell-based. The gist of the method: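 Stably transfected hA2B CHO cells, 1 × 10⁶ cells/assay, preincubated 10 min at 37 °C, pH 7.4, with adenosine deaminase 2 IU/ml and Ro 20-1724 as phosphodiesterase inhibitor. Stimulated by 200 nM NECA; test compound at 1 µM. Stopped with cold 6% TCA; cAMP measured by [³H]cAMP competition protein binding with beef adrenal binding protein. Reported as % inhibition.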

Assay [2] concerns the target Adenosine receptor A2a (Homo sapiens) (UniProt P29274). Nature of the assay: Displacement of [3H]ZM-241385 from human adenosine A2A receptor expressed in CHO cell membranes at 1 uM. The gist of the method:
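Binding of 1 nM [³H]ZM-241385 to hA2A CHO membranes (50 µg protein) in 50 mM Tris HCl, 10 mM MgCl₂, pH 7.4, 60 min at 4 °C; nonspecific binding with 1 µM ZM-241385; filtration and counting; % inhibition at 1 µM test compound.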

Assay [3] concerns the target T2, Adenosine receptor A3 (Homo sapiens, UniProt P0DMS8).
T2 sequence (P0DMS8 whole entry): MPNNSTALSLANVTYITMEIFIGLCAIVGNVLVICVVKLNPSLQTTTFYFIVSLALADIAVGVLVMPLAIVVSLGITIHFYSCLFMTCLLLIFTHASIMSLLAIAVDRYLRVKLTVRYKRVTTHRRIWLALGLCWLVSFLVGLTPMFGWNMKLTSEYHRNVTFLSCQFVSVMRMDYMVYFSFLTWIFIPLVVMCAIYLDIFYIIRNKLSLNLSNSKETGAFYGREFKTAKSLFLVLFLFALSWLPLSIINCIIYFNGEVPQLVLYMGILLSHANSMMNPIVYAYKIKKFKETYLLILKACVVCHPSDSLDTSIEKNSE
Nature of the assay: Displacement of [125I]ABMECA from human adenosine A3 receptor expressed in CHO cell membranes. The gist of the method:
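hA3 CHO membranes, 50 µg protein, with 0.5 nM [¹²⁵I]AB-MECA in 50 mM Tris HCl, 10 mM MgCl₂, 1 mM EDTA, pH 7.4. At least 6–8 ligand concentrations, 120 min at 4 °C. Nonspecific binding with 1 µM AB-MECA. Filtration, counting. Ki via Cheng–Prusoff from IC50; means ± SEM of four assays, each in duplicate.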

The target in assay [4] is T3, Adenosine receptor A1 (Homo sapiens) (UniProt P30542).
T3 sequence (whole entry): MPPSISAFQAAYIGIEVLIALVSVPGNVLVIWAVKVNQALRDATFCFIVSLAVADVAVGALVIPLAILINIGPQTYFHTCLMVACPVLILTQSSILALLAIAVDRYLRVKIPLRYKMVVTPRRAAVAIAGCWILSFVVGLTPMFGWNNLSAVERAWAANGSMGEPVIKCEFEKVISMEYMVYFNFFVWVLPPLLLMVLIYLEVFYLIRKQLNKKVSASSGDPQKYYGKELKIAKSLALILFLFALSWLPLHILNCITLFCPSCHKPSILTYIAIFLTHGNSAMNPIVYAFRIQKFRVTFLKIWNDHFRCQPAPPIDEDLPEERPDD
Nature of the assay: Displacement of [3H]DPCPX from human adenosine A1 receptor expressed in CHO cell membranes at 1 uM. The gist of the method: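 hA1 CHO membranes (50 µg protein) with 1 nM [³H]DPCPX in 50 mM Tris HCl pH 7.4, 120 min at 25 °C; nonspecific binding with 10 µM CHA; glass-fiber filtration, scintillation counting; % inhibition at 1 µM test compound.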

For assay [5], the target named is T2, Adenosine receptor A3. Nature of the assay: Activity at human adenosine A3 receptor expressed in CHO cells assessed as antagonism of Cl-IB-MECA-inhibited cAMP production. The format is functional, cell-based. The gist of the method: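 CHO cells stably expressing hA3, washed, trypsinized, 1 × 10⁶ cells/assay, preincubated 10 min at 37 °C in buffered salt–glucose medium (pH 7.4) with adenosine deaminase 2 IU/ml and Ro 20-1724. Forskolin 1 µM plus Cl-IB-MECA 100 nM. Stopped with cold 6% TCA, ether-extracted, cAMP by [³H]cAMP competition protein binding. IC50 from sigmoid nonlinear regression; means ± SEM of four experiments.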

In assay [6] the target is T4, Adenosine receptor A3 (Homo sapiens) (UniProt P0DMS8).
T4 sequence (whole entry): T2 sequence (P0DMS8 whole entry)
Nature of the assay: Displacement of [125I]ABMECA from human adenosine A3 receptor expressed in CHO cell membranes at 1 uM. The gist of the method:
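Competition at hA3 CHO membranes (50 µg protein) against 0.5 nM [¹²⁵I]AB-MECA, Tris HCl/MgCl₂/EDTA buffer pH 7.4, 120 min at 4 °C; nonspecific binding with 1 µM AB-MECA; test compound at 1 µM; % inhibition of binding.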

Structures are written as SMILES.

Sequence of Adenosine receptor A2a (Homo sapiens) (P29274 whole entry): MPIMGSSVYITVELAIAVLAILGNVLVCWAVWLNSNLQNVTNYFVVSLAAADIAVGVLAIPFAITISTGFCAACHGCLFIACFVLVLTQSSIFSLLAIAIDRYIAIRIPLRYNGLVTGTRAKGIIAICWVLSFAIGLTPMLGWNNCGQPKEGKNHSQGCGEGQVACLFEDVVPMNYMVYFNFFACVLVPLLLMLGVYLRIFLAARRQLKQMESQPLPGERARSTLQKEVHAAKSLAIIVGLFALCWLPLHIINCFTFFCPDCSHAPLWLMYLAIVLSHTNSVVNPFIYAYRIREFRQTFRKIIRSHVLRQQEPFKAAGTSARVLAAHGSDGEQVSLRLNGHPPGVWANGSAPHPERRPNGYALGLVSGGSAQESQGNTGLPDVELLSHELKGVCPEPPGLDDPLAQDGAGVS

Regarding `COc1ccc(NC(=O)c2nc(N)nc3ccccc23)cc1`, in assay [1], the inhibition came to 23%. The Activity in assay [2] worked out at 6%; in assay [4] it was 8%. Further, the Ki in assay [3] is 87.5 nM.
Consider `O=C(Nc1ccc(Br)cc1)c1[nH]c(=O)nc2ccccc12`, for which the affinity in assay [3], expressed as Ki, was 27.2 nM.
As for `Nc1nc(C(=O)Nc2ccc(Br)cc2)c2ccccc2n1`, in assay [1], the inhibition is 2%. Moreover, the Activity in assay [2] and in assay [4] was 1% in each case. In assay [3], this compound came in with a Ki of 550 nM.
Turning to `CC(=O)Nc1nc(C(=O)Nc2ccccc2)c2ccccc2n1`, the inhibition in assay [1] is 5%. In addition, the Activity in assay [2] was found to be 7%; in assay [4] it was 25%. Also, the inhibition constant (Ki) in assay [3] was 25.3 nM. Further, the IC50 in assay [5] came to 140 nM.
For the compound `COc1ccc(NC(=O)c2[nH]c(=O)nc3ccccc23)cc1`, the affinity in assay [3] corresponds to a Ki of 19.5 nM. For the same compound, the concentration for half-maximal inhibition (IC50) in assay [5] was 125 nM.
On to `O=C(Nc1ccccc1)c1nc(=O)[nH]c2ccccc12`, for which the inhibition in assay [1] was 4%. Moreover, the figures for the Activity in assay [2] and in assay [4] were 1% and 22%, respectively.
The matching figures for `COc1ccc(NC(=O)c2nc(=O)[nH]c3ccccc23)cc1`: 9%, 1% and 4%.
Take `Cc1ccc(NC(=O)c2nc(=O)[nH]c3ccccc23)cc1`: the inhibition in assay [1] came out at 2%. The Activity stood at 2% in assay [2] and 21% in assay [4].
On to `O=C(Nc1nc(C(=O)Nc2ccccc2)c2ccccc2n1)c1ccccc1`, for which, in assay [1], the inhibition turned out to be 3%. In addition, the figures for the Activity in assay [2] and in assay [4] were 10% and 7%, respectively. Further, the affinity in assay [3], expressed as Ki, was 182 nM.
Consider `O=C(Nc1ccccc1)c1[nH]c(=O)nc2ccccc12`, for which affinity in assay [3] was put at a Ki of 50 nM. Further, the IC50 in assay [5] was found to be 238 nM.
As to `COc1ccc(NC(=O)c2ccnc(N(C(=O)c3ccccc3)C(=O)c3ccccc3)n2)cc1`, the inhibition in assay [1] was 3%. Also, the Activity in assay [2] was 1%; in assay [4], 5%; in assay [6], 14%.
The matching figures for `COc1ccc(NC(=O)c2ccnc(N)n2)cc1`: 3%, 6%, 3% and 15%.
`Cc1ccc(NC(=O)c2[nH]c(=O)nc3ccccc23)cc1` came in with an inhibitory constant (Ki) in assay [3] of 26.7 nM.
In the case of `COc1ccc(NC(=O)c2cc(N)nc3ccccc23)cc1`, the inhibition in assay [1] is 3%. Besides, the values for the Activity in assay [2], in assay [4] and in assay [6] were 3%, 2% and 1%, respectively.
Turning to `O=C(Nc1ccc(Br)cc1)c1nc(=O)[nH]c2ccccc12`, the inhibition in assay [1] was 2%. Moreover, the Activity in assay [2] was determined as 1%; in assay [4] it was 3%.
For `Nc1cc(C(=O)Nc2ccccc2)c2ccccc2n1`, in assay [1], the inhibition was determined as 5%. The Activity in assay [2] was determined as 2%; in assay [4], 1%; in assay [6], 6%.
For `COc1ccc(NC(=O)c2cc(=O)[nH]c3ccccc23)cc1`, in assay [1], the inhibition was 3%. Further, the Activity was found to be 1% in assay [2], 4% in assay [4] and 26% in assay [6].
With `Cc1ccc(NC(=O)c2nc(N)nc3ccccc23)cc1`, the inhibition in assay [1] worked out at 4%. In addition, the Activity in assay [2] came out at 5%; in assay [4] it was 3%. In assay [3], the Ki turned out to be 98.3 nM.
Take `O=C(Nc1ccccc1)c1cc(=O)[nH]c2ccccc12`: the inhibition in assay [1] was 2%. For the same compound, the results for the Activity in assay [2], in assay [4] and in assay [6] were 1%, 1% and 38%, respectively.
As for `Nc1nc(C(=O)NC2CCCCC2)c2ccccc2n1`, the inhibition in assay [1] was 1%. The Activity in assay [2] came to 3%; in assay [4] it was 2%; in assay [6] it was 21%.
With `Nc1nc(C(=O)Nc2ccccc2)c2ccccc2n1`, in assay [1], the inhibition came out at 5%. Also, the Activity amounted to 17% in assay [2] and 40% in assay [4]. Moreover, the affinity in assay [3] corresponds to a Ki of 350 nM.
On to `COc1ccc(NC(=O)c2ccnc(NC(=O)c3ccccc3)n2)cc1`, for which the inhibition in assay [1] turned out to be 2%. Also, the Activity is 6% in assay [2], 6% in assay [4] and 22% in assay [6].
